Here are results for 2 compounds from paper PMC3825860 (Journal of Ginseng Research, 2013).

For orientation: AUC(0-inf) means total exposure, with the tail of the curve extrapolated. Usually AUC(0-t) stands for exposure summed from dosing to a finite time, without extrapolation to infinity. Higher therefore signals more exposure. The half-life is the time in which the quantity being followed falls by half.

Data set [1] is classed as in vivo, human. The procedure, abridged:
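10 healthy male Korean volunteers, fasted from the night before until 1 PM, took 9 g extract orally with 100 mL water at 8 AM. Heparinised blood was drawn predose and at 4–14 h hourly, 24 and 36 h, and plasma was stored at -70℃. LC-MS/MS used a digoxin internal standard, an ODS column with methanol:water gradient, and 2–100 ng/mL plasma standards. Non-compartmental analysis used trapezoidal AUC, reported as mean±SD.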

For data set [2] the following is noted: oral ginseng powder, healthy men, some individual variation; cited from earlier work.

In data set [1] (male, human, plasma, po), `CC(C)=CCC[C@](C)(O[C@@H]1O[C@H](CO[C@@H]2O[C@H](CO)[C@@H](O)[C@H](O)[C@H]2O)[C@@H](O)[C@H](O)[C@H]1O)[C@H]1CC[C@]2(C)[C@@H]1[C@H](O)C[C@@H]1[C@@]3(C)CC[C@H](O[C@@H]4O[C@H](CO)[C@@H](O)[C@H](O)[C@H]4O[C@@H]4O[C@H](CO)[C@@H](O)[C@H](O)[C@H]4O)C(C)(C)[C@@H]3CC[C@]12C` [Ginsenoside Rb1, ginsenoside Rb1] gave an AUC(0-inf) of 308 ± 146 ng·h/mL, an AUC(0-t) of 102 ± 51 ng·h/mL and a half-life of 58.5 ± 14.3 h.

As to `CC(C)=CCC[C@](C)(O[C@@H]1O[C@H](CO)[C@@H](O)[C@H](O)[C@H]1O)[C@H]1CC[C@]2(C)[C@@H]1[C@H](O)C[C@@H]1[C@@]3(C)CC[C@H](O)C(C)(C)[C@@H]3CC[C@]12C` [Compound K, 20-O-β-Ɗ-glucopyranosyl-20(S)-protopanaxadiol], the “plasma concentration at 36 h after taking the extract” value in data set [1] (single oral 9 g Korean Red Ginseng extract, detected in 8 subjects) was found to be 0.90 ± 0.74 ng/mL. The “time of detection after oral administration” value in data set [2] is recorded as 8 h.
